# Assay outcomes: PubChem BioAssay, several laboratories
# Cneo AK release = causes C. neoformans cell lysis. adenylate kinase release luminescence, 4 h; normalised: neutral wells 0, clomiphene wells 100. lysis activity, % at 15 µM. 360,000 tested, 0.2% active. AID 651654;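 active means mean lysis activity across replicates of at least 80%, whatever share of replicates individually reach that level; inactive means mean lysis activity below 80%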
#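 Assay system: C. neoformans cells. Amount: yeast cell density of 5 × 10^6 cells/mL. Technique: AK luminescence. Buffer or medium: YPD. Times: static 4 h at 37 °C with compound, 1 h detection. Dosing: single-point compound dose. Read-out: lysis from increased AK signal.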
# Efflux pump inh = blocks antifungal efflux pumps in multiplex yeast assay; S. cerevisiae Candida pump triplex, Nile Red efflux; inhibition, % at 10 µM; 330,000 tested, 0.44% active;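 active means plate passing quality check with inhibition over a set limit, or well fluorescence over plate mean plus 4 SD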;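 further: Nile Red retained in pooled yeast measured as flow cytometry median fluorescence; 0% = buffer negative control and 100% = Enniatin B positive control; higher means more Nile Red kept so more efflux inhibition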
# Mot1-301 SUMO = inhibitors of SUMOylation pathway: yeast Mot1-301 growth rescue; S. cerevisiae Mot1-301 growth rescue, ATP luminescence, 38.5C; percent above DMSO median, 100 means doubled; growth rescue, % at 18.8 µM; 320,000 tested, 1% active;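 active means every valid replicate shows activation above 250% relative to neutral control wells; inactive means the rest, any valid replicate at or below 250%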;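 further: OY570 slx delta 5 strain wells were the positive control but not used for scaling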
# C2C12 statin = protects C2C12 myotubes from simvastatin toxicity; ATP luminescence, 48 h; scaled: DMSO 0, geranylgeraniol control 100; rescue of ATP level, % at 7.49 µM; 330,000 tested, 0.78% active;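 active means mean ATP rescue above about 67%, or every replicate alone reaching that limit, limit read from the data, passing the limit was not always enough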;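 further: myotubes were challenged with 10 µM simvastatin during compound exposure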
# Active calls of the source: *; · = no result given. Shown are actives, neighbours in structure and some others; about 1.8% of the full set was active somewhere.
SMILES,Cneo AK release,Efflux pump inh,Mot1-301 SUMO,C2C12 statin
COc1cc(CCC(=O)OCc2nnc(-c3ccccc3)o2)cc(OC)c1OC,-2,0,-11,104*
O=C(NCCc1ccccc1F)C1CCCN1S(=O)(=O)c1ccccc1 (stereo not given),0,0,18,8
Clc1ccc(NCc2nncn2-c2ccccc2)cc1,1,0,-14,11
COc1ccc2sc(-c3ccccc3OC)c(-c3ccc(O)cc3)c2c1,-1,0,-5,132*
O=C(C[C@H]1CC[C@H]2[C@@H](COC[C@@H](O)CN2CCC(F)(F)F)O1)N1CCC(Cc2ccccc2)CC1,3,·,·,31
C[C@H]1CCCCO[C@H](CN(C)C(=O)C2CCCCC2)[C@@H](C)CN([C@@H](C)CO)C(=O)c2cc(NC(=O)Cc3ccccc3)ccc2O1,0,·,·,80*
O=c1[nH]c(N2CCOCC2)nc2c1CCCC2,4,0,-9,117*
OCCCNc1ncnc2sc3c(c12)CCN(Cc1ccccc1)C3,-3,0,236,-6
Cc1ccc(CSCCNS(=O)(=O)c2ccc([N+](=O)[O-])cc2)cc1,2,0,32,·
O=C(CCCOc1ccccc1)N1CCCCC1,1,0,5,94*
COc1ccc(Br)cc1C1SCCN1S(C)(=O)=O (stereo not given),0,0,5,118*
O=C(CNC(=O)c1cccs1)NCCN1CCN(c2ccccc2F)CC1,-1,0,-2,-14
Cc1ccc(C(=O)O/N=C/c2c(C(F)(F)F)nn(C)c2Sc2ccc(Cl)cc2)cc1,-5,0,-12,116*
CCN(CC)S(=O)(=O)c1ccc2c(c1)N(CC(=O)NCCN1CCOCC1)C(=O)CO2,-5,0,·,116*
CC1CCN(CC(=O)NC(=O)NCc2ccccc2)CC1,-7,0,332*,·
COc1ccc(OC)c(NC(=O)CCN2CCN(c3ccccc3F)CC2)c1,8,0,-14,·
CC(C)(C)c1ccc(S(=O)(=O)N2CCN(c3ccccn3)CC2)cc1,7,0,5,18
Cc1cc(C)c2cc(C(=O)Nc3ccc(C)c(F)c3)[nH]c2c1,1,0,340*,-4
CC(C)CNC(=O)c1cc2nc3c(c(C(F)(F)F)n2n1)CCc1ccccc1-3,0,0,2,-18
Cc1ccc(CN2CCC(N3CC(C)OC(C)C3)CC2)cc1 (stereo not given),0,0,54,-4
COc1ccc(CN(C)C[C@@H]2Oc3ccc(NS(=O)(=O)c4ccc(Cl)cc4)cc3CC(=O)N([C@H](C)CO)C[C@H]2C)cc1,3,·,·,95*
COc1cc(C(=O)Nc2sc(C)c(C)c2C(=O)O)cc(OC)c1OC,·,0,-7,·
Cn1cc(S(=O)(=O)N2CCCC2)cc1C(=O)Nc1cccc(C(F)(F)F)c1,-17,0,333*,-39
C[C@H]1CN([C@@H](C)CO)C(=O)Cc2cc(NS(=O)(=O)c3ccc(F)cc3)ccc2O[C@@H]1CN(C)Cc1ccc2c(c1)OCO2,-2,·,·,124*
Cc1ccc2occ(C(=O)c3ccco3)c(=O)c2c1,-1,0,197,-1
SMILES,Cneo AK release,Efflux pump inh,Mot1-301 SUMO,C2C12 statin
CN1C2CCC1/C(=C\c1ccccc1)C(=O)/C2=C\c1ccccc1,2,0,11,67*
CNC(=O)CC(=O)Nc1ccccc1C(=O)O,0,0,-15,105*
CCCCN1C(=O)C(CC(=O)NCC)SC1=Nc1ccccc1 (stereo not given),1,0,-6,159*
Cc1nn(C)c(C(=O)N/N=C/c2cccnc2)c1Br,-3,-5,15,6
CCCC#Cc1ccc2c(c1)O[C@@H](CN(C)C(=O)C1CC1)[C@@H](C)CN([C@H](C)CO)S2(=O)=O,43,·,·,6
CCC(C)C(N)C1=NC(C(=O)N[C@@H](CC(C)C)C(=O)N[C@H](CCC(=O)O)C(=O)N[C@H](C(=O)N[C@H]2CCCCNC(=O)[C@H](CC(N)=O)NC(=O)[C@@H](CC(=O)O)NC(=O)[C@H](Cc3cnc[nH]3)NC(=O)[C@@H](Cc3ccccc3)NC(=O)[C@H]([C@@H](C)CC)NC(=O)[C@@H](CCCN)NC2=O)[C@@H](C)CC)CS1 (stereo not given in full),1,·,·,10
Cc1ccc(Cl)cc1NC(=O)COC(=O)CC1CC2CCC1C2 (stereo not given),3,0,5,112*
